bIAP activator – increases bovine intestinal alkaline phosphatase activity. hit rate 0.17% among 200,000. activation factor at 20 µM. purified bovine IAP, CDP-star luminescence, 30 min; stronger effect = higher value; fold of DMSO-control signal, blank-subtracted;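 active means activation factor of 2 or more at 20 µM, a signal rise over negative controls twice the positive control's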
bIAP inh – blocks bovine intestinal alkaline phosphatase activity; purified bovine IAP, CDP-star luminescence, 30 min; inhibition, % at 20 µM; 190,000 tested, under 10 active; AID 1019;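 active means over 50% inhibition of intestinal alkaline phosphatase at 20 µM in the single-dose screen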
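Assay system: bovine IAP enzyme; medium: DEA buffer 100 mM, pH 9.8, with MgCl2 1.0 mM, ZnCl2 0.02 mM; doses: 20 µM single dose; incubation: enzyme reaction for 30 min at room temperature; detection: CDP-star luminescence signal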
mIAP act – mouse IAP activation. muIAP, CDP-Star luminescence, 30 min; stronger effect = higher value; 1 = vehicle-only enzyme signal, 0 = enzyme-free wells. AID 2805. activation factor at 10 µM. hit rate 0.24% among 330,000;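 active means activation factor of at least 2 at 20 µM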
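also added = chemiluminescent substrate CDP-Star | test system = mouse IAP enzyme | signal = chemiluminescence readout | compound = DMSO-dissolved test compounds | incubation = 30 min at room temperature | benchmarks = DMSO wells, no-enzyme wells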
mIAP inh – mouse IAP inhibition; inhibition, % at 10 µM; hit rate 0.2% among 330,000; purified mouse IAP, CDP-Star luminescence, 30 min; AID 2806;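 active means inhibition of at least 40% at 10 µM in the primary screen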;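 further: plate controls were DMSO with enzyme for no effect and no enzyme wells for full effect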
hIAP activ – human IAP activation. P09923. purified human IAP, CDP-Star luminescence, 30 min; stronger effect = higher value; 1 = vehicle-only enzyme, 0 = enzyme-free background. activation factor at 10 µM. hit rate 0.16% among 330,000;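 active means activation factor of the enzyme at least 2-fold when tested at 20 µM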
Target sequence (P09923 whole entry, looked up): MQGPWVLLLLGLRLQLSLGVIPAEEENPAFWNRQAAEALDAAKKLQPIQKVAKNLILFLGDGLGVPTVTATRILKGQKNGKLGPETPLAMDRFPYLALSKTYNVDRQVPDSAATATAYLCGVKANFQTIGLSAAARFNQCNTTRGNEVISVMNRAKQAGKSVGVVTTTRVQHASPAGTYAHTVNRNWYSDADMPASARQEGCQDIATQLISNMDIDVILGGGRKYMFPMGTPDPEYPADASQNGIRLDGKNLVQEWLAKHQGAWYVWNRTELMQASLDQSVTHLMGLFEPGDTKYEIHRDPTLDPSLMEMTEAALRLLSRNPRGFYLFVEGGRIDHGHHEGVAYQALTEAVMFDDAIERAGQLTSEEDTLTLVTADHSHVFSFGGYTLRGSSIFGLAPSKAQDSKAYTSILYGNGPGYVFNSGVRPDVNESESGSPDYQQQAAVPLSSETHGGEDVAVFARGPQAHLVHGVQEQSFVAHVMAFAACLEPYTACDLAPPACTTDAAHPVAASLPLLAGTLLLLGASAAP
hIAP block – blocks human intestinal alkaline phosphatase; P09923; purified IAP, CDP-Star luminescence, 30 min; inhibition, % at 10 µM; hit rate 0.12% among 330,000; AID 2544;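 active means inhibition reaching a set limit with compound at 10 µM in the primary screen, cut at about 35% in these data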;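 further: plate controls were DMSO wells with enzyme for no effect and no-enzyme buffer wells for full effect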
mIAP inh conf – mouse IAP inhibition confirmation; shares compounds with mIAP inh; purified mouse IAP, CDP-Star luminescence, 30 min; inhibition, % at 10 µM; hit rate 4.7% among 11,000;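 active means inhibition of at least 40% at 10 µM in either of the two replicates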;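 further: plate controls were DMSO wells with enzyme for no effect and buffer wells lacking enzyme for full effect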
An asterisk follows results filed as active; i = inactive; / = no result given; ! = not active in a repeat. Compounds with a hit are over-represented: about 0.77% of the library has one in this group of screens.

SMILES	bIAP activator	bIAP inh	mIAP act	mIAP inh	hIAP activ	hIAP block	mIAP inh conf
COc1ccc(NC(=O)CN(c2cc(C)cc(C)c2)S(=O)(=O)c2c(C)noc2C)cc1	1	4.6	1.66	-66.1	0.934	6.6	/
COc1ccc(C(=O)O)cc1S(=O)(=O)Nc1ccccc1-c1ccccc1	/	/	0.987	1.3	1.04	-4.0	/
COc1ccc(N=C2SC(C(N)=O)CC(=O)N2CCc2ccc(OC)c(OC)c2)cc1 (configuration not stated)	0.9	6.3	0.556	44.4*	1.18	-17.6	49.8*
O=C(NN1C(=O)/C(=C\c2ccc(O)c([N+](=O)[O-])c2)SC1=S)c1ccccc1Cl	/	/	0.564	43.6*	0.818	18.2	48.8*
N#C/C(=C\c1coc2ccc(O)cc2c1=O)C(=O)Nc1nc2ccccc2s1	/	/	0.396	60.4*	0.983	1.7	63.6*
O=C(c1ccco1)N1CCC(c2nc3ccccc3[nH]2)CC1	/	/	0.969	3.1	0.936	6.4	/
O=C(c1cccc(C(F)(F)F)c1)C1CCCN(C(=O)c2cc(C3CC3)[nH]n2)C1 (configuration not stated)	/	/	0.93	7.0	1.18	-17.5	/
Cc1noc(C)c1NC(=O)N(C)C[C@H]1Oc2ccc(NC(=O)NC(C)C)cc2C(=O)N([C@H](C)CO)C[C@H]1C	/	/	1.22	-21.6	0.978	2.2	/
O=C1/C(=C/C=C/c2ccco2)SC(=S)N1c1ccc(O)cc1	/	/	0.205	79.5*	1.06	-5.7	77.0*
Cc1ccc(C(=O)Cn2c(=N)n(N)c3ccccc32)cc1	/	/	0.929	7.1	1.11	-10.6	/
C=Cc1c(C)c2cc3[nH]c(cc4nc(cc5nc(cc1[nH]2)C(C)=C5CCC(=O)O)C(CCC(=O)O)=C4C)c(C)c3C=C	/	/	0.579	42.1*!	0.86	14.0	42.1*
CC(C)OCCCNC(=O)c1cn(C)c2ccc(S(=O)(=O)N3CCCC3)cc2c1=O	/	/	1.11	-10.7	1.14	-13.9	/
CCN(CC)CCNC(=O)c1ccc(NC(=O)Nc2cccc3ccccc23)cc1	/	/	3.14*	-214.4	1.54	-54.3	-159.6
CCCn1ncc(CN2CCC(C(=O)Nc3cccc(-c4cccc(F)c4)c3)CC2)c1C	/	/	5.26*	-426.1	1.04	-3.7	-428.4
CCCN(CCC)S(=O)(=O)c1ccc(C(=O)NCc2n[nH]c(=S)n2-c2ccc(Cl)c(Cl)c2)cc1	0.8	17.9	0.911	8.9	1.15	-15.0	/
CCOC(=O)NNc1ccc2nonc2c1[N+](=O)[O-]	/	/	0.566	43.4*	0.919	8.1	43.6*
C[C@H](CO)N1C[C@H](C)[C@@H](CN(C)S(=O)(=O)c2ccc(F)cc2)Oc2ccc(NC(=O)Nc3ccc(C(F)(F)F)cc3)cc2C1=O	/	/	1.33	-32.8	0.929	7.1	/
CS(=O)(=O)c1ccc(Cl)c(NC(=O)Cc2c(Cl)cccc2Cl)c1	0.9	12.2	1	-0.1	1.1	-10.5	/
CCOc1ccc(S(=O)(=O)Nc2cc(Sc3ncn[nH]3)c3oc(=O)sc3c2)cc1	1.4	-35.2	0.283	71.7*	0.869	13.1	82.0*
C#CCOCCOCCOCCNc1nc(N2CCOCC2)nc(N2CCN(C(=O)CCCCCCCCCCNC(=O)[C@H]([C@@H](C)CC)n3cc(CCCCN=C(N)N)nn3)CC2)n1	/	/	2.54*	-154.0	1.08	-7.9	-136.7
O=C1NC(=Nc2ccccc2)S/C1=C\C=C\c1ccco1	1	2.1	0.271	72.9*	0.86	14.0	72.4*
COc1ccccc1/C=c1\sc2nc(-c3ccco3)nn2c1=O	0.9	5.0	0.576	42.4*	0.779	22.1	70.4*
COc1ccc(C)cc1NC(=O)CSCc1cc(=O)n2c(C)csc2n1	/	/	1.04	-4.4	0.786	21.4	/
O=C(NCc1ccc2c(c1)CCO2)Nc1cccc(C(F)(F)F)c1	/	/	3.78*	-277.8	0.909	9.1	-143.5
COc1cccc(NC(=O)CN(C)S(=O)(=O)c2ccc3[nH]c(=O)oc3c2)c1	/	/	0.584	41.6*	1.11	-10.8	46.3*
C[C@H](CO)N1C[C@H](C)[C@@H](CN(C)S(=O)(=O)c2cccs2)Oc2c(NC(=O)Nc3ccc4c(c3)OCO4)cccc2C1=O	/	/	1.16	-15.5	0.957	4.3	/
S=c1[nH]nc(-c2ccco2)n1-c1ccccc1Cl	1	2.8	1.16	-16.2	0.922	7.8	/
CCCOc1ccc(C(=O)NNC(=S)NC(=O)c2ccccc2)cc1	/	/	0.925	7.5	1.27	-27.4	/
O=c1c(O)c(-c2cc(O)c(O)c(O)c2)oc2cc(O)cc(O)c12	/	/	0.249	75.1*	1.2	-19.7	75.2*
O=C(Nc1cccc(F)c1)NC1CC2CCCC(C1)N2C1CC1 (configuration not stated)	1	-2.2	1.38	-38.3	0.935	6.5	/

Screens from PubChem BioAssay.
